{"source": "ChEMBL document CHEMBL3044956", "about": "“Nematicidal and antifungal activities of annonaceous acetogenins from Annona squamosa against various plant pathogens” (J Agric Food Chem, 2011)", "format_in_all_cases": "functional", "key": {"[1]": {"tested_on": "Bursaphelenchus xylophilus", "experiment": "Nematicidal activity against second juvenile stage (J2) of Bursaphelenchus xylophilus assessed as mortality at >0.33 ug/ml after 2 days by microtiter plate assay method (Beneficial crop Pine)", "how_it_was_run": "(§1)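 Pine wood nematodes reared on B. cinerea mycelia on PDA for 7 days at 28 °C. J2s collected in 0.01% Triton X-100 water and tested in microtiter plates. Compounds in DMSO or MeOH, solvent ≤1%; solvent-only controls. Concentrations 0.004–1 μg/mL. Mortality Abbott-corrected; LC50 by probit. Two runs, three replicates each.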"}, "[2]": {"tested_on": "Bursaphelenchus xylophilus", "experiment": "Nematicidal activity against second juvenile stage (J2) of Bursaphelenchus xylophilus assessed as mortality after 2 days by microtiter plate assay method (Beneficial crop Pine)", "details": "48 h", "how_it_was_run": "as §1"}, "Meloidogyne incognita [3]": {"tested_on": "Meloidogyne incognita", "experiment": "Nematicidal activity against second juvenile stage (J2) of Meloidogyne incognita (root-knot nematode) assessed as mortality incubated in the dark at 28 degC after 2 days by light microscopy (benficial crop Tomato)", "details": "48 h", "how_it_was_run": "(§2)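 M. incognita eggs taken from infected tomato roots with hypochlorite and J2s hatched in Baermann funnels at 28 °C. J2s from the first 3 days kept in 0.01% Tween 20 water and used within 24 h. About 100 J2s per well; stock added 1:100 in DMSO or MeOH (≤1%). Plates kept shaking in the dark at 28 °C, scored by microscope at 1, 2 and 3 days. Mortality Abbott-corrected. Two runs, three replicates each.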"}, "Meloidogyne incognita [4]": {"tested_on": "Meloidogyne incognita", "experiment": "Nematicidal activity against second juvenile stage (J2) of Meloidogyne incognita (root-knot nematode) assessed as mortality incubated in the dark at 28 degC after 1 day by light microscopy (benficial crop Tomato)", "details": "24 h", "how_it_was_run": "as §2"}, "Meloidogyne incognita [5]": {"tested_on": "Meloidogyne incognita", "experiment": "Nematicidal activity against second juvenile stage (J2) of Meloidogyne incognita (root-knot nematode) assessed as mortality incubated in the dark at 28 degC after 3 days by light microscopy (benficial crop Tomato)", "details": "72 h", "how_it_was_run": "as §2"}, "Phytophthora infestans [6]": {"tested_on": "Phytophthora infestans", "experiment": "In vivo antifungal activity against Phytophthora infestans zoospores infected tomato seedlings assessed as control of tomato late blight disease development at 10 ug/ml treated 1 day before spore inoculation measured 3 days after inoculation", "how_it_was_run": "(§3)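 Potted seedlings sprayed to runoff with material dissolved in MeOH and diluted in 0.025% Tween 20 (5% MeOH); controls got the Tween/MeOH solution alone. Inoculated with spores or mycelial suspension 1 day later. Infected leaf or sheath area rated 3–7 days after inoculation; % control = 100(A−B)/A. Randomized complete block design, three replicates, run in duplicate; Tukey HSD.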"}, "Phytophthora infestans [7]": {"tested_on": "Phytophthora infestans", "experiment": "In vivo antifungal activity against Phytophthora infestans zoospores infected tomato seedlings assessed as control of tomato late blight disease development at 2 ug/ml treated 1 day before spore inoculation measured 3 days after inoculation", "how_it_was_run": "as §3"}, "Colletotrichum coccodes [8]": {"tested_on": "Colletotrichum coccodes", "experiment": "In vivo antifungal activity against Colletotrichum coccodes infected red pepper seedlings assessed as control of red pepper anthracnose development at 10 ug/ml treated 1 day before spore inoculation measured 3-7 days after inoculation", "how_it_was_run": "as §3"}, "Colletotrichum coccodes [9]": {"tested_on": "Colletotrichum coccodes", "experiment": "In vivo antifungal activity against Colletotrichum coccodes infected red pepper seedlings assessed as control of red pepper anthracnose development at 50 ug/ml treated 1 day before spore inoculation measured 3-7 days after inoculation", "how_it_was_run": "as §3"}, "Botrytis cinerea [10]": {"tested_on": "Botrytis cinerea", "experiment": "In vivo antifungal activity against Botryotinia fuckeliana infected in tomato seedlings assessed as control of tomato gray mold disease development at 50 ug/ml treated 1 day before spore inoculation measured 3-7 days after inoculation", "how_it_was_run": "as §3"}, "Botrytis cinerea [11]": {"tested_on": "Botrytis cinerea", "experiment": "In vivo antifungal activity against Botryotinia fuckeliana infected in tomato seedlings assessed as control of tomato gray mold disease development at 5 ug/ml treated 1 day before spore inoculation measured 3-7 days after inoculation", "how_it_was_run": "as §3"}, "Puccinia recondita [12]": {"tested_on": "Puccinia recondita", "experiment": "In vivo antifungal activity against Puccinia recondita infected wheat seedlings assessed as reduction in wheat leaf rust disease symptoms development at 10 ug/ml treated 1 day before spore inoculation measured 7 days after inoculation", "set-up": "scale not given: the % may be the effect or the level left", "how_it_was_run": "as §3"}, "Puccinia recondita [13]": {"tested_on": "Puccinia recondita", "experiment": "In vivo antifungal activity against Puccinia recondita infected wheat seedlings assessed as reduction in wheat leaf rust disease symptoms development at 2 ug/ml treated 1 day before spore inoculation measured 7 days after inoculation", "set-up": "scale not given: the % may be the effect or the level left", "how_it_was_run": "as §3"}, "Rhizoctonia solani [14]": {"tested_on": "Rhizoctonia solani", "experiment": "In vivo antifungal activity against Rhizoctonia solani infected rice seedlings assessed as control of rice sheath blight disease development at 5 ug/ml treated 1 day before spore inoculation measured 3-7 days after inoculation", "how_it_was_run": "as §3"}, "Rhizoctonia solani [15]": {"tested_on": "Rhizoctonia solani", "experiment": "In vivo antifungal activity against Rhizoctonia solani infected rice seedlings assessed as control of rice sheath blight disease development at 50 ug/ml treated 1 day before spore inoculation measured 3-7 days after inoculation", "how_it_was_run": "as §3"}}}
{"smiles": "CCCCCCCCCC[C@H](O)[C@H]1CC[C@H]([C@H]2CC[C@H]([C@H](O)CCCCCCCCCCCCC3=C[C@H](C)OC3=O)O2)O1", "note": "[BULLANIN]", "values": [{"measurement": "mortality", "setting": "[1]", "result": 100, "unit": "%"}, {"measurement": "LC50", "setting": "[2]", "result": 0.018, "unit": "µg/mL"}]}
{"smiles": "O=C/C=C/c1ccccc1", "note": "[CINNAMALDEHYDE]", "values": [{"measurement": "LC50", "setting": "Meloidogyne incognita [3]", "result": 13.9, "unit": "µg/mL"}, {"measurement": "LC50", "setting": "Meloidogyne incognita [4]", "result": 15.1, "unit": "µg/mL"}, {"measurement": "LC50", "setting": "Meloidogyne incognita [5]", "result": 12.2, "unit": "µg/mL"}]}
{"smiles": "COc1ccc(C(=CC(=O)N2CCOCC2)c2ccc(Cl)cc2)cc1OC", "note": "[DIMETHOMORPH]", "values": [{"measurement": "Activity", "setting": "Phytophthora infestans [6]", "result": 100, "unit": "%"}, {"measurement": "Activity", "setting": "Phytophthora infestans [7]", "result": 85, "unit": "%"}]}
{"smiles": "N#Cc1sc2c(=O)c3ccccc3c(=O)c=2sc1C#N", "note": "[DITHIANON]", "values": [{"measurement": "Activity", "setting": "Colletotrichum coccodes [8]", "result": 20, "unit": "%"}, {"measurement": "Activity", "setting": "Colletotrichum coccodes [9]", "result": 100, "unit": "%"}]}
{"smiles": "N#Cc1c[nH]cc1-c1cccc2c1OC(F)(F)O2", "note": "[FLUDIOXONIL]", "values": [{"measurement": "Activity", "setting": "Botrytis cinerea [10]", "result": 100, "unit": "%"}, {"measurement": "Activity", "setting": "Botrytis cinerea [11]", "result": 83, "unit": "%"}]}
{"smiles": "C[Si](Cn1cncn1)(c1ccc(F)cc1)c1ccc(F)cc1", "note": "[FLUSILAZOLE]", "values": [{"measurement": "Activity", "setting": "Puccinia recondita [12]", "result": 100, "unit": "%"}, {"measurement": "Activity", "setting": "Puccinia recondita [13]", "result": 78, "unit": "%"}]}
{"smiles": "CCCCCCCCCC[C@@H](O)[C@H]1CC[C@H]([C@H]2CC[C@H]([C@H](O)CCCCCCCCCCCCC3=C[C@H](C)OC3=O)O2)O1", "note": "[ISODESAACETYLUVARICIN]", "values": [{"measurement": "mortality", "setting": "[1]", "result": 100, "unit": "%"}, {"measurement": "LC50", "setting": "[2]", "result": 0.024, "unit": "µg/mL"}]}
{"smiles": "OCC1=C[C@H](N[C@H]2C[C@H](CO)[C@@H](O[C@@H]3O[C@H](CO)[C@@H](O)[C@H](O)[C@H]3O)[C@H](O)[C@H]2O)[C@H](O)[C@@H](O)[C@@H]1O", "note": "[VALIDAMYCIN]", "values": [{"measurement": "Activity", "setting": "Rhizoctonia solani [14]", "result": 70, "unit": "%"}, {"measurement": "Activity", "setting": "Rhizoctonia solani [15]", "result": 100, "unit": "%"}]}
